Values after ≈ are worked out from the molar mass of the structure shown. A value given as a limit tells only on which side of the number the result lay.

Data set [1] has as its system Acinetobacter baumannii. The experiment in a line: Potentiation of erythromycin antibacterial activity against Acinetobacter baumannii AB5075 assessed as erythromycin MIC at 20 uM incubated for 16 hrs by broth microdilution method. Type of data set: functional. Background: Dilution methods test growth across graded concentrations, often in twofold steps.
In data set [2] the test system is Acinetobacter baumannii. The experiment in a line: Potentiation of Clarithromycin antibacterial activity against Acinetobacter baumannii AB5075 assessed as clarithromycin MIC at 7.5 uM incubated for 16 hrs by broth microdilution method. In kind it is functional.
For data set [3], the system named is Acinetobacter baumannii. The experiment in a line: Potentiation of rifampicin antibacterial activity against Acinetobacter baumannii AB5075 assessed as rifampicin MIC at 20 uM incubated for 16 hrs by broth microdilution method. In kind it is functional.
Data set [4] has as its system Acinetobacter baumannii. The data set can be described thus: Potentiation of Clarithromycin antibacterial activity against Acinetobacter baumannii AB5075 assessed as fold reduction in clarithromycin MIC at 30 uM incubated for 16 hrs by broth microdilution method. In kind it is functional. In short, it runs like this:
(§1)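 Checkerboard-style potentiation by broth microdilution. 6 h day cultures in CAMHB diluted to 5×10^5 CFU/mL. Adjuvant added from 10 mM DMSO stock at fixed concentration throughout. […] Controls: antibiotic alone, adjuvant alone, media only. Incubated stationary at 37 °C for 16 h. MIC is lowest concentration with no visible growth; fold reduction taken against the antibiotic-alone lane.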

Data set [5] relates to Acinetobacter baumannii. The data set can be described thus: Potentiation of rifampicin antibacterial activity against Acinetobacter baumannii AB5075 assessed as rifampicin MIC at 10 uM incubated for 16 hrs by broth microdilution method. In kind it is functional.
In data set [6] the test system is Acinetobacter baumannii. The experiment in a line: Potentiation of Azithromycin antibacterial activity against Acinetobacter baumannii AB5075 assessed as azithromycin MIC at 30 uM incubated for 16 hrs by broth microdilution method. In kind it is functional.
For data set [7], the system named is Acinetobacter baumannii. The data set can be described thus: Potentiation of Clarithromycin antibacterial activity against Acinetobacter baumannii AB5075 assessed as clarithromycin MIC at 20 uM incubated for 16 hrs by broth microdilution method. Type of data set: functional.
Data set [8] has as its system Acinetobacter baumannii. The data set can be described thus: Antibacterial activity against Acinetobacter baumannii AB5075 assessed as reduction in bacterial growth incubated for 16 hrs by broth microdilution method. Type of data set: functional.
Data set [9] relates to Acinetobacter baumannii. The experiment in a line: Potentiation of erythromycin antibacterial activity against Acinetobacter baumannii AB5075 assessed as erythromycin MIC at 10 uM incubated for 16 hrs by broth microdilution method. Type of data set: functional.
For data set [10], the system named is Acinetobacter baumannii. The experiment in a line: Potentiation of erythromycin antibacterial activity against Acinetobacter baumannii AB5075 assessed as erythromycin MIC at 30 uM incubated for 16 hrs by broth microdilution method. Type of data set: functional.
Data set [11] deals with Acinetobacter baumannii. The experiment in a line: Potentiation of Azithromycin antibacterial activity against Acinetobacter baumannii AB5075 assessed as azithromycin MIC at 10 uM incubated for 16 hrs by broth microdilution method. In kind it is functional.
Data set [12] has as its system Acinetobacter baumannii. The data set can be described thus: Potentiation of Clarithromycin antibacterial activity against Acinetobacter baumannii AB5075 assessed as clarithromycin MIC at 10 uM incubated for 16 hrs by broth microdilution method. Type of data set: functional.
Data set [13] concerns Acinetobacter baumannii. The data set can be described thus: Potentiation of rifampicin antibacterial activity against Acinetobacter baumannii AB5075 assessed as rifampicin MIC at 30 uM incubated for 16 hrs by broth microdilution method. In kind it is functional.
Data set [14] relates to Acinetobacter baumannii. The experiment in a line: Potentiation of Azithromycin antibacterial activity against Acinetobacter baumannii AB5075 assessed as azithromycin MIC at 20 uM incubated for 16 hrs by broth microdilution method. Type of data set: functional.
In data set [15] the test system is Acinetobacter baumannii. The data set can be described thus: Potentiation of Clarithromycin antibacterial activity against Acinetobacter baumannii AB5075 assessed as clarithromycin MIC at 30 uM incubated for 16 hrs by broth microdilution method. In kind it is functional.
Data set [16] has as its system Acinetobacter baumannii. The experiment in a line: Potentiation of Clarithromycin antibacterial activity against Acinetobacter baumannii AB5075 assessed as reduction in clarithromycin MIC at 20 uM incubated for 16 hrs by broth microdilution method. Type of data set: functional.
Data set [17] concerns Acinetobacter baumannii. The data set can be described thus: Potentiation of Clarithromycin antibacterial activity against Acinetobacter baumannii AB5674 assessed as clarithromycin MIC at 10 uM incubated for 16 hrs by broth microdilution method. In kind it is functional.
In data set [18] the test system is Acinetobacter baumannii. The data set can be described thus: Potentiation of Clarithromycin antibacterial activity against Acinetobacter baumannii AB3560 assessed as clarithromycin MIC at 10 uM incubated for 16 hrs by broth microdilution method. In kind it is functional.
The subject of data set [19] is Acinetobacter baumannii. The experiment in a line: Potentiation of erythromycin antibacterial activity against Acinetobacter baumannii AB5075 assessed as erythromycin MIC at 7.5 uM incubated for 16 hrs by broth microdilution method. In kind it is functional.
For data set [20], the system named is Acinetobacter baumannii. The data set can be described thus: Potentiation of Clarithromycin antibacterial activity against Acinetobacter baumannii AB5711 assessed as clarithromycin MIC at 10 uM incubated for 16 hrs by broth microdilution method. In kind it is functional.
The nature of data set [21]: Metabolic stability in human liver microsomes assessed as parent compound remaining in presence of NADPH measured at 1 hr by UV-UPLC analysis. Type of data set: ADME, Microsome. On the technique in general: Liver microsomes are vesicles of endoplasmic reticulum, rich in cytochrome P450 enzymes.
Data set [22] is described as follows: Antiproliferative against human HepG2 cells assessed as reduction in cell viability incubated for 24 hrs by XTT assay. Type of data set: toxicity, cell-based. In general terms: Formazan colour is commonly taken as a measure of viable cells.
In data set [23] the test system is Acinetobacter baumannii. The data set can be described thus: Potentiation of Clarithromycin antibacterial activity against Acinetobacter baumannii AB5075 assessed as fold reduction in clarithromycin MIC at 10 uM incubated for 16 hrs by broth microdilution method. Type of data set: functional. In short, it runs like this:
as §1

For data set [24], the system named is Acinetobacter baumannii. The data set can be described thus: Potentiation of Clarithromycin antibacterial activity against Acinetobacter baumannii AB5075 assessed as clarithromycin MIC at 5 uM incubated for 16 hrs by broth microdilution method. In kind it is functional.
A short description of data set [25]: Therapeutic index, ratio of IC50 for antiproliferative against human HepG2 cells assessed as reduction in cell viability to MIC for potentiation of Clarithromycin antibacterial activity against Acinetobacter baumannii […] assessed as clarithromycin MIC. Type of data set: toxicity, cell-based. The note with it: read-out: TI.
A short description of data set [26]: Stability of compound in human plasma assessed as parent compound remaining measured at 4 hrs. Type of data set: ADME, cell-free. The method in brief:
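Compound at 20 μM final in human plasma (from 10 mM DMSO stock), 37 °C; aliquots at 0, 30, 60, 120, 240 min quenched in internal standard in 1:1 ACN/MeOH, centrifuged, supernatant analysed by UPLC-MRM. Peak-area ratio to internal standard expressed as % parent remaining relative to 0 min; half-life calculated.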

Data set [27] concerns Acinetobacter baumannii. The data set can be described thus: Potentiation of Azithromycin antibacterial activity against Acinetobacter baumannii AB5075 assessed as azithromycin MIC at 7.5 uM incubated for 16 hrs by broth microdilution method. Type of data set: functional.
Data set [28] relates to Acinetobacter baumannii. The data set can be described thus: Potentiation of Clarithromycin antibacterial activity against Acinetobacter baumannii AB4498 assessed as clarithromycin MIC at 10 uM incubated for 16 hrs by broth microdilution method. Type of data set: functional.
The subject of data set [29] is Acinetobacter baumannii. The experiment in a line: Potentiation of Clarithromycin antibacterial activity against Acinetobacter baumannii AB5075 assessed as fold reduction in clarithromycin MIC at 7.5 uM incubated for 16 hrs by broth microdilution method. In kind it is functional. In short, it runs like this: as §1
Data set [30] concerns Acinetobacter baumannii. The data set can be described thus: Potentiation of rifampicin antibacterial activity against Acinetobacter baumannii AB5075 assessed as fold reduction in rifampicin MIC at 10 uM incubated for 16 hrs by broth microdilution method. Type of data set: functional.
Data set [31] concerns Acinetobacter baumannii. The experiment in a line: Potentiation of Clarithromycin antibacterial activity against Acinetobacter baumannii AB967 assessed as clarithromycin MIC at 10 uM incubated for 16 hrs by broth microdilution method. In kind it is functional.
Data set [32] relates to Acinetobacter baumannii. The data set can be described thus: Potentiation of Clarithromycin antibacterial activity against Acinetobacter baumannii AB3785 assessed as clarithromycin MIC at 10 uM incubated for 16 hrs by broth microdilution method. Type of data set: functional.
The test system of data set [33] is Acinetobacter baumannii. The data set can be described thus: Antibacterial activity against Acinetobacter baumannii AB4498 assessed as reduction in bacterial growth incubated for 16 hrs by broth microdilution method. Type of data set: functional.
Data set [34] relates to Pseudomonas aeruginosa. The experiment in a line: Antibacterial activity against Pseudomonas aeruginosa PAO1 assessed as inhibition of bacterial growth incubated for 16 hrs by broth microdilution method. In kind it is functional. In short, it runs like this: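 Standalone MIC by broth microdilution. 6 h day cultures in cation-adjusted Mueller-Hinton broth (CAMHB) diluted to 5×10^5 CFU/mL. Compound added from 10 mM DMSO stock to 200 μM (highest concentration), then twofold serial dilution. Incubated stationary at 37 °C for 16 h. OD600 read; MIC is lowest concentration with <10% growth versus positive control.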

In data set [35] the test system is Acinetobacter baumannii. The experiment in a line: Antibacterial activity against Acinetobacter baumannii AB967 assessed as reduction in bacterial growth incubated for 16 hrs by broth microdilution method. In kind it is functional. The method in brief: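 Six-hour CAMHB day cultures were diluted to 5×10^5 CFU/mL in CAMHB and dosed from DMSO stocks. Two-fold serial dilutions were made in broth, with a medium-only blank. Plates were incubated stationary at 37 °C for 16 h and read at OD600. The MIC was the lowest concentration giving <10% growth versus the positive control.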

In data set [36] the test system is Acinetobacter baumannii. The experiment in a line: Antibacterial activity against Acinetobacter baumannii AB5711 assessed as reduction in bacterial growth incubated for 16 hrs by broth microdilution method. Type of data set: functional.
Data set [37] has as its system Acinetobacter baumannii. The experiment in a line: Antibacterial activity against Acinetobacter baumannii AB3785 assessed as reduction in bacterial growth incubated for 16 hrs by broth microdilution method. Type of data set: functional.

As for `Nc1nc(-c2ccc(NC(=O)Nc3ccc(-c4c[nH]c(N)n4)cc3)cc2)c[nH]1`, the minimum inhibitory concentration (MIC) (as a rule, the smallest concentration in the dilution series that meets the test's criterion for growth inhibition) in data set [1] was determined as 2 mg/L; in data set [2], 8 mg/L; in data set [3], 0.125 mg/L; in data set [5], 2 mg/L; in data set [6] it was 0.5 mg/L; in data set [7] it was 0.5 mg/L. Moreover, the MIC in data set [8] is over 200 µM; in data set [9], 8 mg/L; in [10] it was 0.5 mg/L; in data set [11], 8 mg/L; in [12], 4 mg/L; in data set [13] it was 0.007 mg/L. Further, the minimal inhibitory concentration (MIC) stood at 1 mg/L in data set [14] and 0.125 mg/L in data set [15]. In addition, the “fold change (FC)” value in data set [4] was determined as 256; in [16] it was 64.
Turning to `Cl.Cl.Nc1nc(-c2ccc(NC(=O)Nc3ccc(-c4c[nH]c(N)n4)c(F)c3)cc2F)c[nH]1`, the MIC came out at 0.5 mg/L in [1]; 0.5 mg/L in [17]; 0.5 mg/L in data set [2]; 0.25 mg/L in data set [3]; 0.5 mg/L in data set [18]; 8 mg/L in data set [19]. The minimal inhibitory concentration (MIC) in data set [20] is 1 mg/L; in data set [24], 2 mg/L; in data set [5], 1 mg/L; in data set [6], 0.5 mg/L; in data set [8] it was over 200 µM; in data set [27], 16 mg/L. In addition, the minimal inhibitory concentration (MIC) in [28] was determined as 1 mg/L; in [9], 1 mg/L; in [10], 0.125 mg/L; in data set [11], 2 mg/L; in data set [12] it was 0.125 mg/L; in data set [13], 0.125 mg/L. In addition, the MIC in data set [14] was 1 mg/L; in [31], 0.25 mg/L; in data set [32], 1 mg/L; in data set [15], at most 0.062 mg/L; in [16] (Acinetobacter baumannii, AB5075) it was at most 0.062 mg/L. Further, the Stability is 82% in data set [21] and 83% in data set [26]. Also, the 50% inhibitory concentration (IC50) (commonly the concentration that inhibits the measured activity by half) at 24 h in [22] was found to be 127 mg/L. The “fold change (FC)” value in data set [23] was 256; in data set [4] it was “>=512”; in [29], 64; in [30], 4. In addition, the selectivity ratio in data set [25] is 52.9.
As to `CC[C@H]1OC(=O)[C@H](C)[C@@H](O[C@H]2C[C@@](C)(OC)[C@@H](O)[C@H](C)O2)[C@H](C)[C@@H](O[C@@H]2O[C@H](C)C[C@H](N(C)C)[C@H]2O)[C@](C)(OC)C[C@@H](C)C(=O)[C@H](C)[C@@H](O)[C@]1(C)O` [CLARITHROMYCIN], the minimum inhibitory concentration (MIC) in data set [33] is 64 mg/L (≈ 85.6 µM); in data set [34] it was over 200 µM; in [35], 16 mg/L (≈ 21.4 µM); in data set [36] it was 64 mg/L (≈ 85.6 µM); in data set [37], 64 mg/L (≈ 85.6 µM).
